Series [1] concerns U-87 MG. In words: Cytotoxicity against human U87MG cells assessed as reduction in cell viability after 48 hrs under normoxia condition by MTT assay. Type of series: functional, cell-based, U-87MG ATCC. The procedure, abridged: (§1)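 U87MG in DMEM with 10% FBS, 2 mM L-glutamine, penicillin/streptomycin; seeded 10,000 cells/well, 24 h at 37 °C, then exposed to compound at varying concentrations for 48 h at 37 °C either in a CO₂ incubator (normoxia) or a hypoxic chamber. MTT (0.5 mg/mL in PBS) added 2 h, DMSO solubilisation, absorbance 570 nm; IC50 by curve fitting; triplicate biological replicates.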
A general note: Tetrazolium dyes change colour on reduction, which living cells bring about.

The subject of series [2] is U-87 MG. In words: Cytotoxicity against human U87MG cells assessed as reduction in cell viability after 48 hrs under hypoxia condition by MTT assay. The class given is functional, cell-based, U-87MG ATCC. The procedure, abridged:
as §1

For series [3], the system named is U-87 MG. In words: Selectivity index, ratio of IC50 for cytotoxicity against human U87MG cells under normoxia condition to IC50 for cytotoxicity against human U87MG cells under hypoxia condition incubated for 48 hrs by MTT assay. The class given is functional, U-87MG ATCC.
The test system of series [4] is DRG neuron. In words: Induction of cell death in STOCK Tg(CalcaEGFP)FG104Gsat/Mmucd) mouse DRG neurons N15 cells harboring CGRP-GFP at 1 uM 7 secs by Alexa-Flour 647 Isolectin B4 staining based light micrographic method. Type of series: functional. The procedure, abridged:
(§2)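 Lumbar DRG L1–L6 from CGRP-GFP mice, dissociated with 0.25% trypsin for 20 min and triturated. Cultured ~16–24 h at 37 °C, 5% CO2, in MEM/10% FBS/HEPES/glucose, pH 7.4, then loaded with 4 μM Fura2-AM for 1 h. Ratio 340/380 nm excitation, 510 nm emission, recorded at room temperature during ~1 h pharmacology sequence. IB4 stain afterwards; cells classed by AITC, menthol, capsaicin, kM-RIIIJ, IB4 and CGRP-GFP.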

For series [5], the system named is Cerebral cortex. In words: Induction of cell death in mouse brain cortex assessed as increase in cell lysis at 1 uM after 5 secs by Alexa-Flour 647 Isolectin B4 staining based assay. Type of series: functional, tissue-based.
Another series relates to A549. Kind of series: Cytotoxicity against human A549 cells assessed as reduction in cell viability after 48 hrs by MTT assay. Type of series: functional, cell-based. The following applies: A549, 48 h. The essentials:
(§3)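 Cells seeded at 10,000/well, left 24 h at 37 °C, then exposed to a range of concentrations for 48 h at 37 °C, either in a CO2 incubator (normoxia) or in a hypoxic chamber. MTT (0.5 mg/mL in PBS) was added for 2 h, DMSO was added, and absorbance was read at 570 nm. IC50 was fitted from the curves. Triplicate biological replicates.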

A short description of series [6]: Induction of calcium influx in STOCK Tg(CalcaEGFP)FG104Gsat/Mmucd) mouse DRG neurons harboring CGRP-GFP assessed as increase in cytoplasmic Ca2+ at 500 nM after 7 secs by Alexa-Flour 647 Isolectin B4 staining based assay relative to control. The class given is functional, DRG neuron. The procedure, abridged:
as §2

Series [7] can be described thus: Toxicity in TuAB zebra fish embryo at 10 to 1000 nM dosed at 6 hpf and measured after 1 day postfertilization by bright field microscopic method. The following applies: zebrafish, in vivo, 24 h, 1 µM. Type of series: organism-based, Danio rerio. The procedure, abridged: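 TuAB zebrafish embryos exposed to compound or DMSO vehicle from 6 hpf to 1 dpf at 28.5 °C, then assessed by bright-field stereomicroscope imaging.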

A short description of series [8]: Induction of calcium influx in STOCK Tg(CalcaEGFP)FG104Gsat/Mmucd) mouse DRG neurons harboring CGRP-GFP assessed as increase in cytoplasmic Ca2+ in at 500 nM after 7 secs by Alexa-Flour 647 Isolectin B4 staining based assay relative to control. The class given is functional, DRG neuron. The procedure, abridged: as §2
The next series has as its system Huh-7. Kind of series: Cytotoxicity against human HuH7 cells assessed as reduction in cell viability after 48 hrs by MTT assay. The following applies: Huh-7, 48 h. Type of series: functional, cell-based. The procedure, abridged: as §3
Series [9] has as its system DRG neuron. Kind of series: Induction of calcium influx in STOCK Tg(CalcaEGFP)FG104Gsat/Mmucd) mouse DRG neurons harboring CGRP-GFP assessed as increase in cytoplasmic Ca2+ pulse at 10 nM after 15 secs by […]. Type of series: functional, cell-based. The procedure, abridged:
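DRG neurons from CGRP-GFP mice, Fura2-AM loaded, imaged as 340/380 nm ratio. Compound applied as a 15-second pulse, with concentrations down to ~10 nM tested. Neuron classes assigned by pharmacological markers and IB4/CGRP-GFP.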

Series [10] is described as follows: Cytotoxicity against human CH157 cells assessed as reduction in cell viability after 48 hrs by MTT assay. The class given is functional, cell-based.
Series [11] relates to Cerebral cortex. In words: Induction of cell death in mouse brain cortex assessed as increase in cytoplasmic Ca2+ accumulation at 1 uM by Alexa-Flour 647 Isolectin B4 staining based assay. Type of series: functional, tissue-based.
The next series concerns CHO. In words: Cytotoxicity against […] assessed as reduction in cell viability after 48 hrs by MTT assay. The class given is cell-based. The note with it: Cricetulus griseus. The essentials: as §3
In series [12] the test system is DRG neuron. Kind of series: Irreversible induction of calcium influx in STOCK Tg(CalcaEGFP)FG104Gsat/Mmucd) mouse DRG neurons harboring CGRP-GFP assessed as increase in cytoplasmic Ca2+ pulse at 1 uM after 15 secs by […]. Type of series: functional, cell-based. The essentials: as §2
Series [13] in a line: Induction of calcium influx in STOCK Tg(CalcaEGFP)FG104Gsat/Mmucd) mouse DRG neurons harboring CGRP-GFP assessed as increase in cytoplasmic Ca2+ at 1 uM after 7 secs by Alexa-Flour 647 Isolectin B4 staining based assay relative to control. The class given is functional, DRG neuron. The essentials:
as §2

Calls of active or inactive are those of the source. No cut-off for these calls is given here.

In the case of `Cn1nnc2c(C(N)=O)ncn2c1=O` [TEMOZOLOMIDE], the 50% inhibitory concentration (IC50) in the series with U-87 MG [1] turned out to be 640 µM; in the series on U-87 MG [2], 1100 µM. For the same molecule, the “Ratio IC50” value in the series with U-87 MG [3] was 0.6.
As for `C=C1/C=C/C(=O)NCC(=O)N[C@@H](C(C)C)C(=O)O[C@@H]([C@H](C)C[C@@H](C)CCC)[C@H](OC)C(=O)N1`, the result in the series with DRG neuron [4], in the series with Cerebral cortex [5], in the series on DRG neuron [9], in the series on Cerebral cortex [11] and with DRG neuron [12] was Active. The IC50 came to 0.41 µM in the series with U-87 MG [1]; 0.39 µM in the series with A549; 0.12 µM with U-87 MG [2]; 0.19 µM in the series on Huh-7; 0.098 µM in series [10]; 0.39 µM in the series on CHO. Besides, the Activity in series [6] is given as 8%; in series [7] it was “Non-Toxic”; in [8] it was 61%; in series [13], 34%. For the same molecule, the “Ratio IC50” value in the series with U-87 MG [3] came out at 3.6.
As for `COc1cccc2c1C(=O)c1c(O)c3c(c(O)c1C2=O)C[C@@](O)(C(=O)CO)C[C@@H]3O[C@H]1C[C@H](N)[C@H](O)[C@H](C)O1` [DOXORUBICIN], the 50% inhibitory concentration (IC50) in the series on U-87 MG [1] was 0.45 µM; with U-87 MG [2] it was 0.98 µM. Besides, in the series with U-87 MG [3], the “Ratio IC50” value was 0.45.

Broadly, the IC50 is the midpoint of a concentration-inhibition curve.
